These results are taken from ChEMBL document CHEMBL2034825, “Chemical syntheses and in vitro antibacterial activity of two desferrioxamine B-ciprofloxacin conjugates with potential esterase and phosphatase triggered drug release linkers” (2012).

For assay [1], the system named is Bacillus subtilis. Put plainly: Antibacterial activity against Bacillus subtilis ATCC 6633 at 50 uL of 0.2 mM solution of compound dissolved in 1:9 DMSO/MeOH measured after 24 hrs by agar well diffusion method. It is filed as functional. The procedure, abridged: (§1)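 Agar well diffusion. 50 µL of a 0.2 mM solution in 1:9 DMSO/MeOH was filled into 9 mm wells in nutrient agar or Mueller Hinton II agar. Plates were incubated 24 h at 37 °C before inhibition zones were read. Zones were scored as partially clear (p, colonies in zone) or unclear (P, many colonies in zone).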
(Agar diffusion results depend on both activity and mobility in agar.)

Assay [2] has as its system Staphylococcus aureus. Put plainly: Antibacterial activity against Staphylococcus aureus SG 511 at 50 uL of 0.2 mM solution of compound dissolved in 1:9 DMSO/MeOH measured after 24 hrs by agar well diffusion method. It is filed as functional. Summed up: as §1
For assay [3], the system named is Micrococcus luteus. Put plainly: Antibacterial activity against Micrococcus luteus ATCC 10240 at 50 uL of 0.2 mM solution of compound dissolved in 1:9 DMSO/MeOH measured after 24 hrs by agar well diffusion method. It is filed as functional. The procedure, abridged:
as §1

Assay [4] relates to Pseudomonas aeruginosa. In words: Antibacterial activity against wild type Pseudomonas aeruginosa K799 at 50 uL of 0.2 mM solution of compound dissolved in 1:9 DMSO/MeOH measured after 24 hrs by agar well diffusion method. It is filed as functional. Summed up: as §1
Assay [5] concerns Escherichia coli. Put plainly: Antibacterial activity against Escherichia coli X580 at 50 uL of 0.2 mM solution of compound dissolved in 1:9 DMSO/MeOH measured after 24 hrs by agar well diffusion method. It is filed as functional. Summed up:
as §1

In assay [6] the test system is Pseudomonas aeruginosa. Put plainly: Antibacterial activity against Pseudomonas aeruginosa K799/61 assessed as unclear inhibition zone at 50 uL of 0.2 mM solution of compound dissolved in 1:9 DMSO/MeOH measured after 24 hrs by agar well diffusion method. It is filed as functional. The procedure, abridged:
as §1

The test system of assay [7] is Escherichia coli. In words: Antibacterial activity against Escherichia coli X580 assessed as partially clear inhibition zone at 50 uL of 0.2 mM solution of compound dissolved in 1:9 DMSO/MeOH measured after 24 hrs by agar well diffusion method. Format: functional. The procedure, abridged: as §1
For assay [8], the system named is Pseudomonas aeruginosa. In words: Antibacterial activity against Pseudomonas aeruginosa K799/61 at 50 uL of 0.2 mM solution of compound dissolved in 1:9 DMSO/MeOH measured after 24 hrs by agar well diffusion method. It is filed as functional. Summed up: as §1
In the next assay the test system is Enterococcus faecium. Put plainly: Antibacterial activity against Enterococcus faecium NCTC 7171 by broth microdilution method. It is filed as functional. The procedure, abridged: (§2)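 MIC90 (µM) by broth microdilution in Mueller-Hinton broth No.2 (MHII) following CLSI guidelines. End point read visually. Each compound tested in triplicate.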
(In general: Broth dilution looks for growth in wells or tubes with falling amounts of substance.)

For assay [9], the system named is Staphylococcus aureus. In words: Antibacterial activity against Staphylococcus aureus ATCC 29213 by broth microdilution method. It is filed as functional. Summed up:
as §2

A further assay relates to Klebsiella pneumoniae. In words: Antibacterial activity against Klebsiella pneumoniae ATCC 700603 by broth microdilution method. Format: functional. Summed up:
as §2

In the next assay the test system is Acinetobacter baumannii. Put plainly: Antibacterial activity against Acinetobacter baumannii ATCC 17961 by broth microdilution method. It is filed as functional. The procedure, abridged: as §2
For assay [10], the system named is Pseudomonas aeruginosa. Put plainly: Antibacterial activity against Pseudomonas aeruginosa ATCC 27853 by broth microdilution method. Format: functional. Summed up:
as §2

The next assay deals with Klebsiella aerogenes. Put plainly: Antibacterial activity against Enterobacter aerogenes ATCC 35029 by broth microdilution method. It is filed as functional. The procedure, abridged: as §2
Assay [11] relates to Escherichia coli. Put plainly: Antibacterial activity against Escherichia coli ATCC 25922 by broth microdilution method. Format: functional. The procedure, abridged: as §2
The subject of assay [12] is Pseudomonas aeruginosa. Put plainly: Antibacterial activity against Pseudomonas aeruginosa K799/61 assessed as partially clear inhibition zone at 50 uL of 0.2 mM solution of compound dissolved in 1:9 DMSO/MeOH measured after 24 hrs by agar well diffusion method. It is filed as functional. Summed up: as §1
Assay [13] concerns Micrococcus luteus. Put plainly: Antibacterial activity against Micrococcus luteus ATCC 10240 assessed as unclear inhibition zone at 5 ug/mL after 24 hrs by agar well diffusion method. The settings on record: ATCC 10240, 24 h, read-out: DIZ. Format: functional. Summed up:
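Agar well diffusion with ciprofloxacin dissolved in H2O, tested at 5, 1.66 or […]. Solution was loaded into 9 mm wells in nutrient agar or Mueller Hinton II agar. Inhibition zones were read after 24 h at 37 °C. A zone was scored as P when unclear, with many colonies inside.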

Assay [14] concerns Escherichia coli. Put plainly: Antibacterial activity against Escherichia coli X580 at 0.33 ug/mL after 24 hrs by agar well diffusion method. The conditions noted are these: X580, 24 h, read-out: DIZ.
Assay [15] has as its system Bacillus subtilis. Put plainly: microbe, parasite or virus in culture. The settings on record: ATCC 6633, 24 h, read-out: DIZ.
For assay [16], the system named is Staphylococcus aureus. Put plainly: microbe, parasite or virus in culture. The conditions noted are these: SG 511, 24 h, read-out: DIZ.
Assay [17] has as its system Pseudomonas aeruginosa. Put plainly: microbe, parasite or virus in culture. The conditions noted are these: K799, 24 h, read-out: DIZ.
Assay [18] deals with Pseudomonas aeruginosa. Put plainly: microbe, parasite or virus in culture. The conditions noted are these: K799/61, 24 h, read-out: DIZ.
For assay [19], the system named is Pseudomonas aeruginosa. Put plainly: microbe, parasite or virus in culture. The conditions noted are these: K799/61, 24 h, read-out: DIZ. This is another data set of the same source.

Structures are written as SMILES. Converted amounts (≈) assume the structure as drawn. Where only a bound is given, the exact number is not on record here.

For `CC(=O)N(O)CCCCCNC(=O)CCC(=O)N(O)CCCCCNC(=O)CCC(=O)N(O)CCCCCNC(=O)CCC(=O)N1CCN(c2cc3c(cc2F)c(=O)c(C(=O)O)cn3C2CC2)CC1`, the “diameter of the inhibition zone (DIZ)” value in the assay on Bacillus subtilis [1] is recorded as 21 mm; with Staphylococcus aureus [2] it was 18 mm; in the assay with Micrococcus luteus [3], 0 mm; with Pseudomonas aeruginosa [4], 0 mm; with Escherichia coli [5], 30 mm; in the assay on Pseudomonas aeruginosa [6], 26 mm. The “diameter of the inhibition zone (DIZ)” value in the assay on Escherichia coli [7] was determined as 33 mm.
What is called MIC90 is the lowest concentration that inhibits either 90% of growth or 90% of the strains tested, depending on the study. A high value points to lower susceptibility. Consider `CC(=O)N(O)CCCCCNC(=O)CCC(=O)N(O)CCCCCNC(=O)CCC(=O)N(O)CCCCCNC(=O)CCC(=O)Oc1cc(C)cc(C)c1C(C)(C)CC(=O)N1CCN(c2cc3c(cc2F)c(=O)c(C(=O)O)cn3C2CC2)CC1`, for which the “diameter of the inhibition zone (DIZ)” value in the assay on Bacillus subtilis [1] amounted to 26 mm; in the assay with Staphylococcus aureus [2], 16 mm; in the assay with Micrococcus luteus [3], 0 mm; in the assay with Pseudomonas aeruginosa [4], 26 mm; in the assay with Pseudomonas aeruginosa [8], 27 mm; in the assay with Escherichia coli [5], 29 mm. In the assay with Pseudomonas aeruginosa [12], the “diameter of the inhibition zone (DIZ)” value was 37 mm. The MIC90 in the assay with Enterococcus faecium was > 128 µM; with Staphylococcus aureus [9], 32 µM (≈ 37.7 µg/mL); against Klebsiella pneumoniae, 16 µM (≈ 18.9 µg/mL); against Acinetobacter baumannii, 8 µM (≈ 9.43 µg/mL); against Pseudomonas aeruginosa [10] it was 8 µM (≈ 9.43 µg/mL); against Klebsiella aerogenes, 1 µM (≈ 1.18 µg/mL). Besides, the MIC90 against Escherichia coli [11] was 1 µM (≈ 1.18 µg/mL).
As to `CC(=O)N(O)CCCCCNC(=O)CCC(=O)N(O)CCCCCNC(=O)CCC(=O)N(O)CCCCCNC(=O)CCC(=O)Oc1c(C)cc(OP(=O)(O)O)c(C(C)(C)CC(=O)N2CCN(c3cc4c(cc3F)c(=O)c(C(=O)O)cn4C3CC3)CC2)c1C`, the “diameter of the inhibition zone (DIZ)” value in the assay with Bacillus subtilis [1] came to 0 mm; in the assay with Staphylococcus aureus [2], 0 mm; with Micrococcus luteus [3], 0 mm; with Pseudomonas aeruginosa [4] it was 0 mm; in the assay on Pseudomonas aeruginosa [8], 0 mm; with Escherichia coli [5], 21 mm.
Turning to `O=C(O)c1cn(C2CC2)c2cc(N3CCNCC3)c(F)cc2c1=O` [CIPROFLOXACIN], the MIC90 with Enterococcus faecium is 8 µM (≈ 2.65 µg/mL); in the assay on Klebsiella pneumoniae, 0.25 µM (≈ 0.0828 µg/mL); against Acinetobacter baumannii, 0.25 µM (≈ 0.0828 µg/mL); against Pseudomonas aeruginosa [10], 0.25 µM (≈ 0.0828 µg/mL); in the assay with Klebsiella aerogenes it was < 0.015 µM; in the assay with Escherichia coli [11] it was < 0.015 µM. Besides, the zone of inhibition at 5 µg/mL in the assay with Micrococcus luteus [13] came to 12 mm; with Staphylococcus aureus [16], 28 mm. Moreover, the zone of inhibition at 0.33 µg/mL in the assay on Escherichia coli [14] stood at 31 mm. The zone of inhibition at 1.66 µg/mL in the assay on Bacillus subtilis [15] stood at 28 mm; with Pseudomonas aeruginosa [17] it was 21 mm; with Pseudomonas aeruginosa [18], 24 mm; in the assay with Pseudomonas aeruginosa [19], 32 mm.
